According to PMC13487472 (Blood, 2026):

Test system: ALL-SIL
Assay: CTG assay in ALL-SIL
Type: cell-based
Details: ABL-fusion-positive cell line, 72 hrs
Outline: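 After 72 h, an equal volume of CellTiter-Glo was added and luminescence read as an ATP-based proxy for cell number. Signals were normalised to DMSO controls; triplicates; LC50 fitted with a 4-parameter dose-response model.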

Compound: Cc1nc(Nc2ncc(C(=O)Nc3c(C)cccc3Cl)s2)cc(N2CCN(CCO)CC2)n1 [dasatinib]
- Cytotoxicity in ALL-SIL: highly sensitive
